From ChEMBL document CHEMBL1123225, “Opioid agonist and antagonist bivalent ligands. The relationship between spacer length and selectivity at multiple opioid receptors” (J Med Chem, 1986)
Starred links: 1 amine or outer side, 2 acyl side, 3 side chain; linkers in the order of their positions; H or OH if unused. Positions of bridges follow the written chain, without caps; N, C: chain ends. Residues, ends and D or L forms follow the SMILES beside them. Chains are numbered I, II in the order given. *: point of attachment. Naltrexamine(6β) = Oc1ccc2c3c1O[C@H]1[C@H](N*)CC[C@@]4(O)[C@@H](C2)N(CC2CC2)CC[C@]314; Suc = O=C(CCC(=O)[*:2])[*:1]

Experiments:
[1] = molecular target: Mu-type opioid receptor (Cavia porcellus) (UniProt P97266); test: Affinity comparison to [3H]naloxone for Opioid receptor mu 1 in guinea pig brain membrane; assay type: cell membranes
Sequence of Mu-type opioid receptor (Cavia porcellus) (P97266 whole entry): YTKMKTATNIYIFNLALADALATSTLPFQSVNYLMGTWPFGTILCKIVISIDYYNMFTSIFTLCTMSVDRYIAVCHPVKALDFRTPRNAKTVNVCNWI

[2] = Relative potency is the bivalent potency ratio divided by monovalent potency ratio
How it was run: (§1)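 Electrically stimulated guinea pig ileum longitudinal muscle, with agonist inhibition measured. Ligands were incubated 30 min before testing. Potency ratio = morphine IC50 / compound IC50 on the same tissue. The relative value divides the bivalent potency ratio by the monovalent potency ratio. Each value is the mean of at least three replicate experiments.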

[3] = molecular target: Mu-type opioid receptor (Cavia porcellus, UniProt P97266); test: Displacement of [3H]naloxone from Opioid receptor mu 1 in guinea pig brain membrane; assay type: cell membranes
Sequence of Mu-type opioid receptor (P97266 whole entry): as above

[4] = molecular target: Opioid receptors; mu & kappa (Homo sapiens, UniProt P41145+P35372); test: Activity against opioid receptor in guinea pig ileum longitudinal muscle; assay type: functional, tissue-based, Cavia porcellus; conditions: target entry is the homologue from another species; how it was run: as §1
[5] = Potency ratio is the ratio of morphine IC50 to that of compound on same tissue; how it was run: as §1
[6] = (§2) Relative potency is the IC5O in presence of bivalent ligand divided by IC50 in presence of monovalent ligand relative to EK
How it was run: (§3)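 Antagonism in electrically stimulated guinea pig ileum. Antagonist at 10 nM was incubated 30 min, then morphine (μ) or ethylketazocine (κ) concentration–response was run. IC50 ratio = agonist IC50 with antagonist / control IC50 in the same preparation without antagonist. Relative potency = bivalent IC50 ratio / monovalent IC50 ratio. Selectivity = EK IC50 ratio / morphine IC50 ratio.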

[7] = (§4) Selectivity ratio is expressed as EK IC50 ratio divided by morphine IC50 ratio; how it was run: as §3
[8] = Relative potency is the IC5O in presence of bivalent ligand divided by IC50 in presence of monovalent ligand relative to morphine; how it was run: as §3
[9] = molecular target: T1, Opioid receptors; mu/kappa/delta (Homo sapiens) (UniProt P41145+P41143+P35372); test: IC50 of the morphine in the presence of the antagonist (10 nM) divided by the control IC50 (same preparation without antagonist) in guinea pig ileum; assay type: functional, tissue-based; conditions: Cavia porcellus, target entry is the homologue from another species; how it was run: as §3
T1 sequence (P35372 whole entry, looked up): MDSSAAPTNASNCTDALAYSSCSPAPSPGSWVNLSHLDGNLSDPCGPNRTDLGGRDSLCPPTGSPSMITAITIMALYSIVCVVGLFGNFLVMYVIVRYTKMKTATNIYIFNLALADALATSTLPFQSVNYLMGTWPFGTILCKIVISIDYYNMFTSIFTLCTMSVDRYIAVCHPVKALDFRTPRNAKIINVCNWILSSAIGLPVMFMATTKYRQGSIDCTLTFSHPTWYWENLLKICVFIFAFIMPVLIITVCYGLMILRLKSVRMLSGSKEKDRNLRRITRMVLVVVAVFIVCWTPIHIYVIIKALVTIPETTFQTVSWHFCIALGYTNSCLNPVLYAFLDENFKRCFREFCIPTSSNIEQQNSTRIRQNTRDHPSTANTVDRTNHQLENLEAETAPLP
T1 sequence (P41143 whole entry, looked up): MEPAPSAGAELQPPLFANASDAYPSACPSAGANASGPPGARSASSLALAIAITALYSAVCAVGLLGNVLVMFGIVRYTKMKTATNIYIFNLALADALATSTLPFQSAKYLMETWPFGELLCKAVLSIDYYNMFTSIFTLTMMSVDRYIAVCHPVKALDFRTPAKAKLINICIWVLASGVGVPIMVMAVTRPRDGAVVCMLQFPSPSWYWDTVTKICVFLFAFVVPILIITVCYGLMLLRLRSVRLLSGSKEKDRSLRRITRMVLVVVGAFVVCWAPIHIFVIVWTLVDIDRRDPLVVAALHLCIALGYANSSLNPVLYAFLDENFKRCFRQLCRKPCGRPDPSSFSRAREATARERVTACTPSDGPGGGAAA
T1 sequence (P41145 whole entry, looked up): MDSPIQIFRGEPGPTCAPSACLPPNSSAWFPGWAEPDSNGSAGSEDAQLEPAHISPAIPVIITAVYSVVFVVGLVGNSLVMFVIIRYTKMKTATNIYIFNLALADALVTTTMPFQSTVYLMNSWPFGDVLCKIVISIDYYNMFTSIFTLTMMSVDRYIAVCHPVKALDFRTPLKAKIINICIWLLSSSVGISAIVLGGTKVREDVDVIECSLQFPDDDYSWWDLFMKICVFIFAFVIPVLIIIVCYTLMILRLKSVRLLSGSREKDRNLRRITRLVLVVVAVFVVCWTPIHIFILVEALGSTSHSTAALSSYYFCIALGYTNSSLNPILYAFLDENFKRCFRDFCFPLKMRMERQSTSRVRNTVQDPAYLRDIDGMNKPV

[10] = molecular target: T1, Opioid receptors; mu/kappa/delta (Homo sapiens); test: Relative potency is the IC50 in presence of bivalent ligand divided by IC50 in presence of monovalent ligand relative to morphine; conditions: Cavia porcellus; how it was run: as §3
[11] = molecular target: T1, Opioid receptors; mu/kappa/delta (Homo sapiens); test: as §4; assay type: protein assay; conditions: Cavia porcellus; how it was run: as §3
[12] = molecular target: T1, Opioid receptors; mu/kappa/delta (Homo sapiens); test: IC50 of ethylketazocine (EK) in the presence of the antagonist (10 nM) divided by the control IC50 (same preparation without antagonist) in guinea pig ileum; assay type: functional, tissue-based; conditions: Cavia porcellus, target entry is the homologue from another species; how it was run: as §3
[13] = molecular target: T1, Opioid receptors; mu/kappa/delta (Homo sapiens); test: as §2; assay type: protein assay; conditions: Cavia porcellus; how it was run: as §3

CN1CC[C@]23c4c5ccc(O)c4O[C@H]2[C@@H](NC(=O)CNC(=O)CNC(=O)CNC(=O)CCC(=O)NCC(=O)NCC(=O)NCC(=O)N[C@H]2CC[C@@]4(O)[C@H]6Cc7ccc(O)c8c7[C@@]4(CCN6C)[C@H]2O8)CC[C@@]3(O)[C@H]1C5
Relative affinity [1]: 5.3 | Ratio [2]: 2.9 | Ki [3]: 34 nM | IC50 [4]: 25.1 nM | Potency ratio [5]: 5.5

CN1CC[C@]23c4c5ccc(O)c4O[C@H]2[C@@H](NC(=O)CNC(=O)CCC(=O)NCC(=O)N[C@H]2CC[C@@]4(O)[C@H]6Cc7ccc(O)c8c7[C@@]4(CCN6C)[C@H]2O8)CC[C@@]3(O)[C@H]1C5
Relative affinity [1]: 4.1 | Ratio [2]: 2.1 | Ki [3]: 44 nM | IC50 [4]: 22 nM | Potency ratio [5]: 4

CN1CC[C@]23c4c5ccc(O)c4O[C@@H]2[C@H](NC(=O)CCC(=O)N[C@@H]2CC[C@]4(O)[C@H]6Cc7ccc(O)c8c7[C@@]4(CCN6C)[C@@H]2O8)CC[C@]3(O)[C@H]1C5
Relative affinity [1]: 2.7 | Ratio [2]: 1.9 | Ki [3]: 23 nM | IC50 [4]: 15.7 nM | Potency ratio [5]: 4.3

O=C(CCC(=O)NCC(=O)NCC(=O)NCC(=O)N[C@@H]1CC[C@@]2(O)[C@H]3Cc4ccc(O)c5c4[C@@]2(CCN3CC2CC2)[C@H]1O5)NCC(=O)NCC(=O)NCC(=O)N[C@@H]1CC[C@@]2(O)[C@H]3Cc4ccc(O)c5c4[C@@]2(CCN3CC2CC2)[C@H]1O5
Relative affinity [1]: 0.9 | Ratio [6]: 6.8 | Ki [3]: 1.6 nM | Selectivity ratio [7]: 0.1 | Ratio [8]: 11.4

O=C(CCC(=O)N[C@@H]1CC[C@@]2(O)[C@H]3Cc4ccc(O)c5c4[C@@]2(CCN3CC2CC2)[C@H]1O5)N[C@@H]1CC[C@@]2(O)[C@H]3Cc4ccc(O)c5c4[C@@]2(CCN3CC2CC2)[C@H]1O5
Relative affinity [1]: 0.8 | Ratio [6]: 25.3 | Ki [3]: 1.7 nM | Selectivity ratio [7]: 1.1 | Ratio [8]: 5.1

O=C(CCC(=O)NCC(=O)N[C@@H]1CC[C@@]2(O)[C@H]3Cc4ccc(O)c5c4[C@@]2(CCN3CC2CC2)[C@H]1O5)NCC(=O)N[C@@H]1CC[C@@]2(O)[C@H]3Cc4ccc(O)c5c4[C@@]2(CCN3CC2CC2)[C@H]1O5
Relative affinity [1]: 0.6 | Ratio [6]: 18.6 | Ki [3]: 2.3 nM | Selectivity ratio [7]: 0.4 | Ratio [8]: 10.6

O=C(CCC(=O)NCC(=O)NCC(=O)N[C@@H]1CC[C@@]2(O)[C@H]3Cc4ccc(O)c5c4[C@@]2(CCN3CC2CC2)[C@H]1O5)NCC(=O)NCC(=O)N[C@@H]1CC[C@@]2(O)[C@H]3Cc4ccc(O)c5c4[C@@]2(CCN3CC2CC2)[C@H]1O5
Relative affinity [1]: 0.9 | Ratio [6]: 10.7 | Ki [3]: 1.5 nM | Selectivity ratio [7]: 0.2 | Ratio [8]: 33.5

O=C(CCC(=O)NCC(=O)NCC(=O)NCC(=O)NCC(=O)N[C@@H]1CC[C@@]2(O)[C@H]3Cc4ccc(O)c5c4[C@@]2(CCN3CC2CC2)[C@H]1O5)NCC(=O)NCC(=O)NCC(=O)NCC(=O)N[C@@H]1CC[C@@]2(O)[C@H]3Cc4ccc(O)c5c4[C@@]2(CCN3CC2CC2)[C@H]1O5 (I: GGGG-{Naltrexamine(6β)} / II: GGGG-{Naltrexamine(6β)}; linker I:N-II:N via Suc)
IC50 ratio [9]: 40.7 | Ratio [10]: 7.5 | Selectivity ratio [11]: 0.2 | IC50 ratio [12]: 7.2 | Ratio [13]: 6

CN1CC[C@]23c4c5ccc(O)c4O[C@H]2[C@@H](NC(=O)CNC(=O)CNC(=O)CCC(=O)NCC(=O)NCC(=O)N[C@H]2CC[C@@]4(O)[C@H]6Cc7ccc(O)c8c7[C@@]4(CCN6C)[C@H]2O8)CC[C@@]3(O)[C@H]1C5
Relative affinity [1]: 12.9 | Ratio [2]: 18.9 | Ki [3]: 14 nM | IC50 [4]: 3.9 nM | Potency ratio [5]: 36

CN1CC[C@]23c4c5ccc(O)c4O[C@H]2[C@@H](NC(=O)CCC(=O)N[C@H]2CC[C@@]4(O)[C@H]6Cc7ccc(O)c8c7[C@@]4(CCN6C)[C@H]2O8)CC[C@@]3(O)[C@H]1C5
Relative affinity [1]: 3.6 | Ratio [2]: 2.4 | Ki [3]: 50 nM | IC50 [4]: 30.2 nM | Potency ratio [5]: 4.6

CN1CC[C@]23c4c5ccc(O)c4O[C@@H]2[C@H](NC(=O)CNC(=O)CNC(=O)CCC(=O)NCC(=O)NCC(=O)N[C@@H]2CC[C@]4(O)[C@H]6Cc7ccc(O)c8c7[C@@]4(CCN6C)[C@@H]2O8)CC[C@]3(O)[C@H]1C5
Relative affinity [1]: 6.3 | Ratio [2]: 3.5 | Ki [3]: 10 nM | IC50 [4]: 6.3 nM | Potency ratio [5]: 8

CN1CC[C@]23c4c5ccc(O)c4O[C@@H]2[C@H](NC(=O)CNC(=O)CCC(=O)NCC(=O)N[C@@H]2CC[C@]4(O)[C@H]6Cc7ccc(O)c8c7[C@@]4(CCN6C)[C@@H]2O8)CC[C@]3(O)[C@H]1C5
Relative affinity [1]: 3.5 | Ratio [2]: 2.5 | Ki [3]: 18 nM | IC50 [4]: 19.2 nM | Potency ratio [5]: 5.8

CN1CC[C@]23c4c5ccc(O)c4O[C@@H]2[C@H](NC(=O)CNC(=O)CNC(=O)CNC(=O)CCC(=O)NCC(=O)NCC(=O)NCC(=O)N[C@@H]2CC[C@]4(O)[C@H]6Cc7ccc(O)c8c7[C@@]4(CCN6C)[C@@H]2O8)CC[C@]3(O)[C@H]1C5
Relative affinity [1]: 2.9 | Ratio [2]: 1.7 | Ki [3]: 22 nM | IC50 [4]: 12.6 nM | Potency ratio [5]: 3.9

CC(=O)N[C@@H]1CC[C@@]2(O)[C@H]3Cc4ccc(O)c5c4[C@@]2(CCN3C)[C@H]1O5
Relative affinity [1]: 1 | Ratio [2]: 1 | Ki [3]: 63 nM | IC50 [4]: 45.9 nM | Potency ratio [5]: 2.3
